Consider 15 compounds from ChEMBL document CHEMBL1142469, “Identification of minimal sequence for HIV-1 fusion inhibitors” (Bioorg Med Chem, 2008).

The test system of test [1] is Human immunodeficiency virus 1. The test is described as follows: Antiviral activity against HIV1 in human HeLa-CD4-LTR-beta-gal (MAGI) cells assessed as inhibition of viral replication after 48 hrs by multinuclear activation of galactosidase indicator assay. Particulars: Human immunodeficiency virus 1, HeLa.
In test [2] the test system is Human immunodeficiency virus 1. The test is described as follows: Binding affinity to HIV1 heptad repeat 1 peptide N36 assessed as melting temperature of drug-HR1 peptide complex. In outline: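 HR2 peptide and N36 (HR1) peptide mixed, each at 10 μM final in PBS pH 7.4, incubated 37 °C for 30 min, then followed by CD through thermal unfolding; Tm taken as the midpoint of the unfolding transition.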

Broadly, the EC50 is the midpoint of the concentration-response curve.

Where a SMILES comes first, the peptide text is derived from it. [ ]: non-standard residue; d: D form. Aib = CC(C)(N)C(=O)O

For the compound `CC[C@H](C)[C@H](NC(=O)[C@H](CCCCN)NC(=O)[C@H](CCCCN)NC(=O)[C@H](CC(=O)O)NC(=O)[C@H](Cc1c[nH]c2ccccc12)NC(=O)[C@H](CCC(=O)O)NC(=O)[C@H](CCC(=O)O)NC(=O)[C@@H](N)Cc1c[nH]c2ccccc12)C(=O)N[C@@H](CCC(=O)O)C(=O)N[C@@H](CCC(=O)O)C(=O)N[C@@H](Cc1ccc(O)cc1)C(=O)N[C@H](C(=O)N[C@@H](CCCCN)C(=O)N[C@@H](CCCCN)C(=O)N[C@H](C(=O)N[C@@H](CCC(=O)O)C(=O)N[C@@H](CCC(=O)O)C(=O)N[C@@H](CC(C)C)C(=O)N[C@H](C(=O)N[C@@H](CCCCN)C(=O)N[C@@H](CCCCN)C(=O)N[C@@H](CO)C(=O)NC(C)(C)C(=O)N[C@@H](CCC(=O)O)C(=O)N[C@@H](CCC(N)=O)C(=O)N[C@@H](CCC(N)=O)C(=O)NC(C)(C)C(=O)N[C@@H](CCCCN)C(=O)N[C@@H](CC(N)=O)C(=O)O)[C@@H](C)CC)[C@@H](C)CC)[C@@H](C)O` (H-WEEWDKKIEEYTKKIEELIKKS[Aib]EQQ[Aib]KN-OH), in test [1], the EC50 was 7.1 nM. The same measure, in the same setting: the same measure for `CC[C@H](C)[C@H](NC(=O)CNC(=O)C(C)(C)NC(=O)[C@H](CC(=O)O)NC(=O)[C@H](Cc1c[nH]c2ccccc12)NC(=O)CNC(=O)C(C)(C)NC(=O)[C@@H](N)Cc1c[nH]c2ccccc12)C(=O)N[C@@H](CCC(=O)O)C(=O)N[C@@H](CCC(=O)O)C(=O)N[C@@H](Cc1ccc(O)cc1)C(=O)N[C@H](C(=O)N[C@@H](CCCCN)C(=O)N[C@@H](CCCCN)C(=O)N[C@H](C(=O)N[C@@H](CCC(=O)O)C(=O)N[C@@H](CCC(=O)O)C(=O)N[C@@H](CC(C)C)C(=O)N[C@H](C(=O)N[C@@H](CCCCN)C(=O)N[C@@H](CCCCN)C(=O)N[C@@H](CO)C(=O)N[C@@H](CCC(=O)O)C(=O)N[C@@H](CCC(=O)O)C(=O)N[C@@H](CCC(N)=O)C(=O)N[C@@H](CCC(N)=O)C(=O)N[C@@H](CCCCN)C(=O)N[C@@H](CCCCN)C(=O)N[C@@H](CC(N)=O)C(=O)O)[C@@H](C)CC)[C@@H](C)CC)[C@@H](C)O` (H-W[Aib]GWD[Aib]GIEEYTKKIEELIKKSEEQQKKN-OH): 37.5 nM.

As for H-WEEWDKKIEEYTKKIEELIKKS-OH, in test [1], the EC50 was found to be 60 nM. For the same compound, in test [2], the Tm worked out at 63.5 °C.

On to `CC[C@H](C)[C@H](NC(=O)[C@H](CCCCN)NC(=O)[C@H](CCCCN)NC(=O)[C@H](CC(=O)O)NC(=O)[C@H](Cc1c[nH]c2ccccc12)NC(=O)[C@H](CCC(=O)O)NC(=O)[C@H](CCC(=O)O)NC(=O)[C@@H](N)Cc1c[nH]c2ccccc12)C(=O)N[C@@H](CCC(=O)O)C(=O)N[C@@H](CCC(=O)O)C(=O)N[C@@H](Cc1ccc(O)cc1)C(=O)N[C@H](C(=O)N[C@@H](CCCCN)C(=O)N[C@@H](CCCCN)C(=O)N[C@H](C(=O)NC(C)(C)C(=O)N[C@@H](CCC(=O)O)C(=O)N[C@@H](CC(C)C)C(=O)N[C@H](C(=O)NC(C)(C)C(=O)N[C@@H](CCCCN)C(=O)N[C@@H](CO)C(=O)N[C@@H](CCC(=O)O)C(=O)N[C@@H](CCC(=O)O)C(=O)N[C@@H](CCC(N)=O)C(=O)N[C@@H](CCC(N)=O)C(=O)N[C@@H](CCCCN)C(=O)N[C@@H](CCCCN)C(=O)N[C@@H](CC(N)=O)C(=O)O)[C@@H](C)CC)[C@@H](C)CC)[C@@H](C)O` (H-WEEWDKKIEEYTKKI[Aib]ELI[Aib]KSEEQQKKN-OH), for which, in test [1], the EC50 turned out to be 0.87 nM. The same measure, in the same setting: the same measure for `CC[C@H](C)[C@H](NC(=O)[C@H](CC(C)C)NC(=O)[C@H](CCC(=O)O)NC(=O)[C@H](CCC(=O)O)NC(=O)[C@@H](NC(=O)[C@H](CCCCN)NC(=O)[C@H](CCCCN)NC(=O)[C@@H](NC(=O)[C@H](Cc1ccc(O)cc1)NC(=O)[C@H](CCC(=O)O)NC(=O)[C@H](CCC(=O)O)NC(=O)[C@@H](NC(=O)[C@H](CCCCN)NC(=O)C(C)(C)NC(=O)[C@H](CC(=O)O)NC(=O)[C@H](Cc1c[nH]c2ccccc12)NC(=O)[C@H](CCC(=O)O)NC(=O)C(C)(C)NC(=O)[C@@H](N)Cc1c[nH]c2ccccc12)[C@@H](C)CC)[C@@H](C)O)[C@@H](C)CC)C(=O)N[C@@H](CCCCN)C(=O)N[C@@H](CCCCN)C(=O)N[C@@H](CO)C(=O)N[C@@H](CCC(=O)O)C(=O)N[C@@H](CCC(=O)O)C(=O)N[C@@H](CCC(N)=O)C(=O)N[C@@H](CCC(N)=O)C(=O)N[C@@H](CCCCN)C(=O)N[C@@H](CCCCN)C(=O)N[C@@H](CC(N)=O)C(=O)O` (H-W[Aib]EWD[Aib]KIEEYTKKIEELIKKSEEQQKKN-OH): 0.54 nM. For H-WEEWDKKIEEYTKKIEELIKKSEEQQKKN-OH, the concentration for a half-maximal effect (EC50) in test [1] stood at 0.46 nM. The Tm in test [2] came to 65 °C. For H-WMEWDREINNYTSLIHSLIEES-OH, in test [1], the EC50 is over 1000 nM. Further, the Tm in test [2] is 38.5 °C.

Turning to `CC[C@H](C)[C@H](NC(=O)[C@H](CCCCN)NC(=O)[C@H](CCCCN)NC(=O)[C@H](CC(=O)O)NC(=O)[C@H](Cc1c[nH]c2ccccc12)NC(=O)[C@H](CCC(=O)O)NC(=O)[C@H](CCC(=O)O)NC(=O)[C@@H](N)Cc1c[nH]c2ccccc12)C(=O)N[C@@H](CCC(=O)O)C(=O)N[C@@H](CCC(=O)O)C(=O)N[C@@H](Cc1ccc(O)cc1)C(=O)N[C@H](C(=O)N[C@@H](CCCCN)C(=O)N[C@@H](CCCCN)C(=O)N[C@H](C(=O)N[C@@H](CCC(=O)O)C(=O)N[C@@H](CCC(=O)O)C(=O)N[C@@H](CC(C)C)C(=O)N[C@H](C(=O)N[C@@H](CCCCN)C(=O)N[C@@H](CCCCN)C(=O)N[C@@H](CO)C(=O)NC(C)(C)C(=O)NCC(=O)N[C@@H](CCC(N)=O)C(=O)N[C@@H](CCC(N)=O)C(=O)NC(C)(C)C(=O)NCC(=O)N[C@@H](CC(N)=O)C(=O)O)[C@@H](C)CC)[C@@H](C)CC)[C@@H](C)O` (H-WEEWDKKIEEYTKKIEELIKKS[Aib]GQQ[Aib]GN-OH), the EC50 in test [1] came to 31.3 nM. The same measure, in the same setting: the same measure for enfuvirtide: 15 nM. For “H-WEEWDKKIEEYTKKIEELIKKSEEQQKKNEEELKK-OH”, the EC50 in test [1] was determined as 0.39 nM. Also, the Tm in test [2] turned out to be 71.5 °C.

For the compound `CC[C@H](C)[C@H](NC(=O)CNC(=O)C(C)(C)NC(=O)[C@@H](NC(=O)[C@H](Cc1ccc(O)cc1)NC(=O)CNC(=O)C(C)(C)NC(=O)[C@@H](NC(=O)[C@H](CCCCN)NC(=O)[C@H](CCCCN)NC(=O)[C@H](CC(=O)O)NC(=O)[C@H](Cc1c[nH]c2ccccc12)NC(=O)[C@H](CCC(=O)O)NC(=O)[C@H](CCC(=O)O)NC(=O)[C@@H](N)Cc1c[nH]c2ccccc12)[C@@H](C)CC)[C@@H](C)O)C(=O)N[C@@H](CCC(=O)O)C(=O)N[C@@H](CCC(=O)O)C(=O)N[C@@H](CC(C)C)C(=O)N[C@H](C(=O)N[C@@H](CCCCN)C(=O)N[C@@H](CCCCN)C(=O)N[C@@H](CO)C(=O)N[C@@H](CCC(=O)O)C(=O)N[C@@H](CCC(=O)O)C(=O)N[C@@H](CCC(N)=O)C(=O)N[C@@H](CCC(N)=O)C(=O)N[C@@H](CCCCN)C(=O)N[C@@H](CCCCN)C(=O)N[C@@H](CC(N)=O)C(=O)O)[C@@H](C)CC` (H-WEEWDKKI[Aib]GYT[Aib]GIEELIKKSEEQQKKN-OH), the EC50 in test [1] was found to be 270 nM. Still for that read-out and setting: as for “H-YTSLIEELIKKSEEQQKKNEEELKKLEEWAKKWNWF-OH”, the figure is 1.8 nM; as for `CC[C@H](C)[C@H](NC(=O)[C@H](CC(C)C)NC(=O)[C@H](CCC(=O)O)NC(=O)[C@H](CCC(=O)O)NC(=O)[C@@H](NC(=O)[C@H](CCCCN)NC(=O)C(C)(C)NC(=O)[C@@H](NC(=O)[C@H](Cc1ccc(O)cc1)NC(=O)[C@H](CCC(=O)O)NC(=O)C(C)(C)NC(=O)[C@@H](NC(=O)[C@H](CCCCN)NC(=O)[C@H](CCCCN)NC(=O)[C@H](CC(=O)O)NC(=O)[C@H](Cc1c[nH]c2ccccc12)NC(=O)[C@H](CCC(=O)O)NC(=O)[C@H](CCC(=O)O)NC(=O)[C@@H](N)Cc1c[nH]c2ccccc12)[C@@H](C)CC)[C@@H](C)O)[C@@H](C)CC)C(=O)N[C@@H](CCCCN)C(=O)N[C@@H](CCCCN)C(=O)N[C@@H](CO)C(=O)N[C@@H](CCC(=O)O)C(=O)N[C@@H](CCC(=O)O)C(=O)N[C@@H](CCC(N)=O)C(=O)N[C@@H](CCC(N)=O)C(=O)N[C@@H](CCCCN)C(=O)N[C@@H](CCCCN)C(=O)N[C@@H](CC(N)=O)C(=O)O` (H-WEEWDKKI[Aib]EYT[Aib]KIEELIKKSEEQQKKN-OH), 2.15 nM. Turning to `CC[C@H](C)[C@H](NC(=O)[C@H](CCCCN)NC(=O)[C@H](CCCCN)NC(=O)[C@H](CC(=O)O)NC(=O)[C@H](Cc1c[nH]c2ccccc12)NC(=O)[C@H](CCC(=O)O)NC(=O)[C@H](CCC(=O)O)NC(=O)[C@@H](N)Cc1c[nH]c2ccccc12)C(=O)N[C@@H](CCC(=O)O)C(=O)N[C@@H](CCC(=O)O)C(=O)N[C@@H](Cc1ccc(O)cc1)C(=O)N[C@H](C(=O)N[C@@H](CCCCN)C(=O)N[C@@H](CCCCN)C(=O)N[C@H](C(=O)NC(C)(C)C(=O)NCC(=O)N[C@@H](CC(C)C)C(=O)N[C@H](C(=O)NC(C)(C)C(=O)NCC(=O)N[C@@H](CO)C(=O)N[C@@H](CCC(=O)O)C(=O)N[C@@H](CCC(=O)O)C(=O)N[C@@H](CCC(N)=O)C(=O)N[C@@H](CCC(N)=O)C(=O)N[C@@H](CCCCN)C(=O)N[C@@H](CCCCN)C(=O)N[C@@H](CC(N)=O)C(=O)O)[C@@H](C)CC)[C@@H](C)CC)[C@@H](C)O` (H-WEEWDKKIEEYTKKI[Aib]GLI[Aib]GSEEQQKKN-OH), the EC50 in test [1] turned out to be 25.6 nM.

As for H-WMEWDREINNYTSLIHSLIEESQNQQEKN-OH, in test [1], the EC50 was 46 nM. In addition, the Tm in test [2] was found to be 48.5 °C.
